In the library only some 3.8% were active in any assay of this set; here they are far more common.
KCNQ1 act: potentiators or activators of KCNQ1 channel, primary screen, cell-based, thallium flux, high-throughput. Potassium voltage-gated channel subfamily KQT member 1 (Homo sapiens), P51787. CHO-K1 KCNQ1, thallium flux FluxOR fluorescence; stronger effect = higher value. B-score at 10 µM. 0.35% of 310,000 active;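 active means fluorescence ratio B-score, a plate-corrected score, at least three library SD, with initial intensity B-score within 5 SD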
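Doses: Single concentration per compound, DMSO matched to controls | Test system: KCNQ1-transfected CHO-K1 cells | Timing: 90 min dye loading and 20 min compound exposure, both at room temperature | Measured by: Kinetic FluxOR thallium fluorescence, 10-s 1-Hz baseline, 110-s post-stimulus read | Medium: Assay buffer with matched DMSO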
hERG protect: hERG rescue from dofetilide block, primary screen, cell-based, CHO-hERG, FluxOR thallium flux, dofetilide IC70; Voltage-gated inwardly rectifying potassium channel KCNH2 (Homo sapiens), Q12809; dofetilide IC70 present; activation (rescue from dofetilide block), less the hit threshold, % at 10 µM; 0.51% of 310,000 active; AID 1511, 2009;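 active means activation above the mean of controls blocked by dofetilide plus 5 SD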;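 further: thallium influx through hERG after potassium depolarization seen as dye fluorescence rise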
KCNK3 inh: human KCNK3 channel inhibitors, primary screen, CHO cells, FluxOR thallium flux, B-score. FluxOR fluorescence; stronger effect = lower value. 0.84% of 340,000 active. Potassium channel subfamily K member 3 (Homo sapiens), O14649. B-score at 10 µM;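 active means B-score under library mean minus 4 SD, starting fluorescence ratio at most library mean plus 5 SD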;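 further: more negative B-score means stronger inhibition of thallium flux through KCNK3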
Target sequence (O14649 whole entry, looked up): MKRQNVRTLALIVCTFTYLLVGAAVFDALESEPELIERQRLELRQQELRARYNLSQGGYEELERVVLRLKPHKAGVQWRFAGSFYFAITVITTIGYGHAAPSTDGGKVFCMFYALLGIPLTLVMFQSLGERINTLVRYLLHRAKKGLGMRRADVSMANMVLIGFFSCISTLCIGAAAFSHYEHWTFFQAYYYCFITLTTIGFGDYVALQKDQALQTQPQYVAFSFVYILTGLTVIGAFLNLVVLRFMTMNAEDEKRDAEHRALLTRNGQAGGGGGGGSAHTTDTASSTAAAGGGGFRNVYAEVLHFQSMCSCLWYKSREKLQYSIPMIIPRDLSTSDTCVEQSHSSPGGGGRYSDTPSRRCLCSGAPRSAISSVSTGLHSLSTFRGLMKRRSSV
KCNQ1 inh: inhibitors of human KCNQ1 channel, primary screen, cell-based, thallium flux, high-throughput. Potassium voltage-gated channel subfamily KQT member 1 (Homo sapiens), P51787. B-score at 10 µM. 1.3% of 310,000 active. CHO-K1 KCNQ1, FluxOR thallium flux fluorescence; stronger effect = higher value;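 active means compounds whose thallium flux B-score, printed positive for inhibition, exceeds three library SD while starting fluorescence stays within three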;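 further: channel opened by potassium depolarization with thallium stimulus after 20 min compound exposure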
Kir21 block: inhibitors of mouse Kir2.1 inward-rectifier potassium channel. HEK293-Kir2.1, FluxOR thallium flux fluorescence; stronger effect = lower value. 0.85% of 310,000 active. B-score at 10 µM. Inward rectifier potassium channel 2 (Mus musculus), P35561;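 active means fluorescence ratio B-score at or below minus 3 SD of library scores, with starting-brightness B-score within 2 SD, cut at about -4.2 in these data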;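 further: channel flux triggered by added potassium and thallium sulfate stimulus; B-score of peak minus minimum fluorescence over baseline after thallium stimulus; more negative B-score means stronger Kir2.1 block with less thallium influx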
KCNK9 inh: KCNK9 potassium channel inhibitors, primary screen, HEK293 cells, thallium flux; Potassium channel subfamily K member 9 (Homo sapiens), Q9NPC2; FluxOR thallium flux fluorescence; stronger effect = lower value; B-score at 10 µM; 1.2% of 310,000 active; AID 488922, 2010;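 active means ratio B-score over 3 SD below the library mean, with starting fluorescence within 5 SD of its mean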;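 further: negative B-score means less thallium flux so channel inhibition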
Target sequence (Q9NPC2 whole entry, looked up): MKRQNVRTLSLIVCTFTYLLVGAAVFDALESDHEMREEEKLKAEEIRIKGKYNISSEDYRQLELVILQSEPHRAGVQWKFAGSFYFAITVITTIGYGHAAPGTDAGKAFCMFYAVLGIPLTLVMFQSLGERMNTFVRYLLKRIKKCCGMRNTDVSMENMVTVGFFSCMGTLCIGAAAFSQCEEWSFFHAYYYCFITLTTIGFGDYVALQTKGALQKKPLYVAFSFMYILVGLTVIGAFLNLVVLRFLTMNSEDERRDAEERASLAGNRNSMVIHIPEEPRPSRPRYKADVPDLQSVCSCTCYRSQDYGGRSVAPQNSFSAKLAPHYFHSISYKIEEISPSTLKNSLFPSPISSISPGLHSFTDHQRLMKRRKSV
KCNQ1 block val: KCNQ1 potassium channel inhibitors, confirmation, cell-based, Tl flux, duplicate | shares compounds with KCNQ1 inh | KCNQ1 cell line, FluxOR thallium flux fluorescence | inhibition, % at 10 µM | 93% of 1,600 active | AID 588353, 2011;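 active means primary screen active, with duplicate mean exceeding buffer control mean plus 3 SD of buffer wells, cut at about 28% in these data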;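 further: 0% = buffer control ratio and 100% = XE991 inhibitor control ratio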
CHO Tl flux: thallium flux effects in parental CHO cells, counter-screen for KCNQ1 inhibitor project, cell-based, Tl flux. parental CHO-K1, FluxOR thallium flux fluorescence ratio; stronger effect = lower value; zero means no signal rise above baseline. 21% of 1,600 active. fluorescence ratio (Tl flux) at 10 µM. shares compounds with KCNQ1 inh;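 active means mean of duplicate thallium-flux fluorescence ratios in parental host cells more than 5 SD below the buffer control mean, cut at about 0.38 in these data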;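 further: ratio is peak minus minimum fluorescence divided by baseline fluorescence; actives read low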
KCNQ1 ephys val: KCNQ1 channel inhibitors, confirmation, orthogonal assay, cell-based, automated electrophysiology. shares compounds with KCNQ1 inh. KCNQ1-CHO cells, automated patch clamp current. calls only at 10 µM. 20% of 490 active. AID 624120, 2012;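 active means KCNQ1 current drop exceeding 3 SD of negative control wells, seen in both duplicate runs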;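 further: steady state current during a 2 s step from -80 to +40 mV; negative values mean current inhibition and positive values mean potentiation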
KCNQ2 spec: KCNQ2 channel inhibition, selectivity assay for KCNQ1 inhibitor project, cell-based; shares compounds with KCNQ1 inh; KCNQ2 cells, FluxOR thallium flux fluorescence; inhibition, % at 10 µM; 71% of 1,600 active;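 active means mean percent inhibition of the KCNQ2 thallium signal more than 5 SD above the buffer-only control wells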;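 further: KCNQ2 expressed in CHO cells; 0% = buffer control wells and 100% = XE-991 inhibitor control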
KCNQ1-KCNE1 inh: KCNQ1/KCNE1 channel inhibition, selectivity assay for KCNQ1 inhibitor project, CHO-K1 cells, thallium flux, FluxOR; shares compounds with KCNQ1 inh; AID 652147, 2013; FluxOR thallium flux fluorescence; 77% of 1,600 active; inhibition, % at 10 µM;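 active means mean percent inhibition of duplicate wells above the buffer-only control mean plus 3 SD of those controls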;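 further: 0% = buffer only wells and 100% = XE-991 inhibitor control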
Numbers without * were called inactive; i = inactive; . = no result given; + = active, no number.

SMILES | KCNQ1 act | hERG protect | KCNK3 inh | KCNQ1 inh | Kir21 block | KCNK9 inh | KCNQ1 block val | CHO Tl flux | KCNQ2 spec | KCNQ1-KCNE1 inh | others
CC(C)NC(=O)N(C)C[C@H]1Oc2ccc(NC(=O)Cc3ccccc3)cc2C(=O)N([C@H](C)CO)C[C@@H]1C | . | . | i | . | . | . | . | . | . | .
CC(C)c1cc(NC(=O)c2ccccc2)cc(C(C)C)c1O | i | -3.3 | i | i | -2.59 | i | . | . | . | .
COc1ccc2oc(/C=C/N(C)C)c(C(=O)c3ccc(Cl)cc3)c2c1 | i | -15.1 | i | 6* | -1.04 | i | 114.0* | 0.351* | 139.0%* | 145.0%*
CCN(CC)C(=O)CC(c1ccccc1)c1ccco1 (centres undefined) | i | -11.3 | i | i | -1.65 | i | . | . | . | .
Cc1csc(NC(=O)Nc2cccc(Cl)c2)n1 | i | -4.6 | i | 6* | 1.05 | i | 70.5* | 0.518 | i | 93.0%*
O=C(NCc1ccco1)c1ccccc1Nc1ccc(F)cc1 | i | -13.7 | i | 7* | -1.26 | i | 105.0* | 0.412 | 62.7%* | 91.0%* | KCNQ1 ephys val=+
Nc1nc(C2CCOCC2)cs1 | i | -9.6 | i | i | -0.08 | i | . | . | . | .
COc1ccccc1OCC(=O)Nc1cc(S(=O)(=O)N2CCOCC2)ccc1N1CCCCC1 | . | . | i | . | . | . | . | . | . | .
O=C(COC(=O)C12CC3CC(CC(Cl)(C3)C1)C2)Nc1ccccc1 | . | . | i | . | . | . | . | . | . | .
OC1(c2cccc(C(F)(F)F)c2)CCN(c2ncnc3c2[nH]c2ccccc23)CC1 | i | -25.1 | i | 7* | -0.05 | i | 133.5* | 0.369* | 118.7%* | 146.5%*
O=C(c1cc(-c2ccco2)on1)N1CCN(C(c2ccccc2)c2ccccc2)CC1 | i | -8.5 | i | 8* | -1.05 | i | 123.5* | 0.431 | 95.7%* | 141.5%*
COc1ccc(C(=O)C2CCCN(Cc3cccn3-c3ccc(Cl)cn3)C2)c(OC)c1 (centres undefined) | i | -21.8 | i | 11* | -2.27 | i | 81.5* | 0.493 | 85.0%* | i
COc1ccccc1C(=O)NC(=O)CSc1nnc(N)s1 | . | . | i | . | . | . | . | . | . | .
COc1ccccc1NC(=O)CCS(=O)(=O)c1cc2c(cc1Cl)NC(=O)CO2 | i | -9.1 | i | i | 0.05 | i | . | . | . | .
Cc1cccc(NC(=S)NC(=O)C(c2ccccc2)c2ccccc2)n1 | i | -6.2 | i | i | 1.8 | i | . | . | . | .
O=C(Cc1cccc2ccccc12)N/N=C/c1ccc2cccc(O)c2n1 | i | -6.8 | i | i | 0.83 | i | . | . | . | .
Nc1ncc(Br)cc1S(=O)(=O)Nc1cc(C(F)(F)F)cc(C(F)(F)F)c1 | i | -11.1 | i | 10* | -2.9 | i | 107.5* | 0.455 | i | i
CC(=O)Nc1ccc(NC(=O)C(C)OC(=O)c2ccccc2NS(=O)(=O)c2cccs2)cc1 (centres undefined) | i | -11.2 | i | i | -0.81 | i | . | . | . | .
COc1cccc(-c2csc(N3CCN(C(=S)NCC(C)C)CC3)n2)c1 | i | -5.8 | i | i | 0.14 | i | . | . | . | .
O=C(Nc1cccc(Cl)c1)Nc1ccc(Br)cc1F | i | -12.8 | i | 9* | -0.1 | i | 52.0* | 0.553 | i | i
COc1ccc(-c2csc3ncnc(N4CCN(c5ccccc5Cl)CC4)c23)cc1 | i | -11.4 | i | 9* | 0.06 | i | 105.0* | 0.38* | 96.3%* | 90.5%*
CCN(CC)CCNC(C(=O)Nc1ccc([N+](=O)[O-])cc1Br)c1ccccc1 (centres undefined) | i | -13.0 | i | i | -2.09 | i | . | . | . | .
O=C(Cn1cnc2ccccc21)Nc1ccc(SC(F)F)cc1 | i | -14.3 | i | 7* | -0.9 | i | 115.0* | 0.46 | 71.3%* | 57.5%* | KCNQ1 ephys val=+
CCc1ccc(CCC(=O)N2CCN(S(=O)(=O)c3sc(C(=O)O)c(C)c3C(=O)O)CC2)cc1 | . | . | i | . | . | . | . | . | . | .
Cc1ccc(S(=O)(=O)N2CCC(C(=O)Nc3nnc(C)s3)CC2)cc1 | i | -2.7 | i | i | -1.21 | i | . | . | . | .
SMILES | KCNQ1 act | hERG protect | KCNK3 inh | KCNQ1 inh | Kir21 block | KCNK9 inh | KCNQ1 block val | CHO Tl flux | KCNQ2 spec | KCNQ1-KCNE1 inh | others
COc1ccc(-c2nc(NC(=O)c3[nH]c(C)c(C(C)=O)c3C)sc2C)cc1 | i | -21.8 | -9.86* | 14* | 0.64 | i | 97.0* | 0.277* | 109.7%* | 180.0%*
CN(CC(=O)Nc1ccccc1F)Cc1cccs1 | i | -4.5 | i | i | 2.62 | i | . | . | . | .
COc1cc2ccc(=O)oc2c(CC=C(C)C)c1OC | i | -10.2 | i | i | 0.57 | i | . | . | . | .
COc1ccc(-c2csc3ncnc(N4CCN(c5cccc(OC)c5)CC4)c23)cc1 | i | -10.4 | i | 10* | 0.21 | i | 134.5* | 0.408 | 113.7%* | 119.0%* | KCNQ1 ephys val=i
Cc1ccc(C(=O)Nc2nc(=O)n(C(=O)CC(C)C)s2)cc1 | i | 2.2 | i | 6* | 0.04 | i | 33.5* | 0.607 | i | i
CC(C)(C)c1nc(NC(=O)Nc2ccccc2)sc1Br | i | -14.2 | i | 7* | 0.77 | i | 91.5* | 0.509 | i | 69.0%* | KCNQ1 ephys val=i
Oc1ccc(/C=N/Nc2ncc(Cl)cc2Cl)cc1 | i | -1.2 | i | i | -1.1 | i | . | . | . | .
CN1/C(=C/C=C(C#N)C#N)C(C)(C)c2ccccc21 | i | -44.2 | i | 25* | -0.03 | i | + | 0.122* | i | i

Bioassay records as filed in PubChem BioAssay.
